# Test results taken from PMC5116011 (The Journal of antibiotics, 2016).
# Where two headings read alike, the source gives them in different places.
# What was measured:
# E. faecalis ATCC33186 = experiment: MIC, microbroth dilution in Mueller-Hinton broth; type: cell-based; conditions: Enterococcus faecalis, ATCC33186, read-out: MIC EF
# In short: (§1)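 CLSI broth microdilution in cation-adjusted Mueller-Hinton broth. Inocula were grown from MH agar colonies in MH broth, with a final inoculum of 10^5 CFU/ml. Test compound final range was 200–0.2 µg/ml, incubated 37°C for 18–20 h. MIC was the lowest concentration preventing visible growth. Runs were at least duplicate, and the mean MIC was reported.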
# P. vulgaris ATCC 33420 = experiment: MIC, microbroth dilution in Mueller-Hinton broth; type: cell-based; conditions: Proteus vulgaris, ATCC33420, read-out: MIC PV
# S. pneumoniae R6 = experiment: MIC, microbroth dilution in Mueller-Hinton broth; type: cell-based; conditions: Streptococcus pneumoniae, R6, read-out: MIC SP
# In short: as §1
# P. mirabilis ATCC 25933 = experiment: MIC, microbroth dilution in Mueller-Hinton broth; type: cell-based; conditions: Proteus mirabilis, ATCC25933, read-out: MIC PM
# S. aureus NRS 70 (MRSA) = experiment: MIC, microbroth dilution in Mueller-Hinton broth; type: cell-based; conditions: Staphylococcus aureus, MRSA|NRS70, read-out: MIC MRSA
# In short: as §1
# B. anthracis sterne = experiment: microbe, parasite or virus in culture; type: cell-based; conditions: Bacillus anthracis, read-out: MIC BA
# E. coli BW25113 = experiment: MIC, microbroth dilution in Mueller-Hinton broth; type: cell-based, Escherichia coli; conditions: for MIC EC MH+BP/CCCP: MH broth with 30 µg/ml 2,2′-bipyridyl and 50 µg/ml CCCP; for MIC EC +: with clavulanic acid (6µg/ml); for MIC: Escherichia coli, BW25113, read-out: MIC EC, E. coli BW25113
# P. aeruginosa PA01 = experiment: MIC, microbroth dilution in Mueller-Hinton broth; type: cell-based, Pseudomonas aeruginosa; conditions: for MIC PA MH+BP/CCCP / MIC PA +: P. aeruginosa PA01; for MIC PA MH+BP/CCCP: MH broth with 30 µg/ml 2,2′-bipyridyl and 50 µg/ml CCCP; for MIC PA +: with clavulanic acid (6µg/ml); for MIC: Pseudomonas aeruginosa
# B. subtilis ATCC23857 = experiment: MIC, microbroth dilution in Mueller-Hinton broth; type: cell-based; conditions: Bacillus subtilis, ATCC23857, read-out: MIC BS
# In short: as §1
# [1] = test system: E. coli BW25113 ΔtolC derivative JW5503-1; experiment: MIC, microbroth dilution in Mueller-Hinton broth; type: cell-based, Escherichia coli; conditions: for MIC: Escherichia coli
# [2] = test system: S. aureus -ATCC29213 (MSSA); experiment: MIC, microbroth dilution in Mueller-Hinton broth; type: cell-based; conditions: Staphylococcus aureus, read-out: MIC MSSA
# In short: as §1
# S. pyogenes ATCC700294 = experiment: MIC, microbroth dilution in Mueller-Hinton broth; type: cell-based; conditions: Streptococcus pyogenes, ATCC700294, read-out: MIC SPy
# In short: as §1
# [3] = test system: E. coli BW25113 ΔampC derivative JW4111-2; type: cell-based, Escherichia coli; conditions: for MIC: Escherichia coli, BW25113, read-out: MIC ECΔampC −
# [4] = BW25113, read-out: MIC ECΔtolC MH
# [5] = BW25113, read-out: MIC ECΔtolC MH+BP
Structure (SMILES),MIC (E. faecalis ATCC33186) [µg/mL],MIC (P. vulgaris ATCC 33420) [µg/mL],MIC (S. pneumoniae R6) [µg/mL],MIC (P. mirabilis ATCC 25933) [µg/mL],MIC (S. aureus NRS 70 (MRSA)) [µg/mL],MIC (B. anthracis sterne) [µg/mL],MIC EC MH+BP/CCCP (E. coli BW25113; E. coli BW25113) [µg/mL],MIC EC + (E. coli BW25113; E. coli BW25113) [µg/mL],MIC (E. coli BW25113; Mueller-Hinton broth (Table 2)) [µg/mL],MIC PA MH+BP/CCCP (P. aeruginosa PA01) [µg/mL],"MIC (P. aeruginosa PA01; PA01, read-out: MIC PA) [µg/mL]","MIC (P. aeruginosa PA01; PA01, read-out: MIC PA MH) [µg/mL]","MIC (P. aeruginosa PA01; PA01, read-out: MIC PA MH+BP) [µg/mL]","MIC (P. aeruginosa PA01; PA01, read-out: MIC PA MH+CCCP) [µg/mL]",MIC (B. subtilis ATCC23857) [µg/mL],"MIC ([1]; BW25113, read-out: MIC ECΔtolC) [µg/mL]","MIC [1, 4] [µg/mL]","MIC [1, 5] [µg/mL]",MIC [2] [µg/mL],MIC (S. pyogenes ATCC700294) [µg/mL],further results
CC(C)C1NC(=O)C(C(=O)NC(C(=O)NC2C(=O)N3C2SC(C)(C)C3C(=O)O)c2ccccc2)=C1O (stereo not shown) [Compound 2744],12.5,12.5,0.39,12.5,25,6.25,25,25,100,25,25,25,50,12.5,3.13,3.13,3.13,3.13,1.56,0.78,"MIC PA + (P. aeruginosa PA01): 25 µg/mL; MIC (P. aeruginosa PA01; PA01, read-out: MIC PA −): 25 µg/mL; MIC ECΔtolC MH+BP/CCCP ([1]; {}): 0.78 µg/mL; MIC ECΔtolC MH+CCCP ([1]; {}): 1.56 µg/mL; MIC ECΔampC + [3]: 12.5 µg/mL"
CC(C)(C)OCC1NC(=O)C(C(=O)NC(C(=O)NC2C(=O)N3C2SC(C)(C)C3C(=O)O)c2ccccc2)=C1O (stereo not shown) [Compound 1940],25,50,0.78,6.25,25,3.13,12.5,12.5,50,6.25,25,25,12.5,12.5,3.13,12.5,12.5,3.13,1.56,0.78,"MIC PA + (P. aeruginosa PA01): 12.5 µg/mL; MIC (P. aeruginosa PA01; PA01, read-out: MIC PA −): 25 µg/mL; MIC ECΔtolC MH+BP/CCCP ([1]; {}): 1.56 µg/mL; MIC ECΔtolC MH+CCCP ([1]; {}): 6.25 µg/mL; MIC [3]: 12.5 µg/mL; MIC ECΔampC + [3]: 6.25 µg/mL"
CC(C)(C)Oc1ccc(CC2NC(=O)C(C(=O)NC(C(=O)NC3C(=O)N4C3SC(C)(C)C4C(=O)O)c3ccccc3)=C2O)cc1 (stereo not shown) [Compound 1905],50,50,< 0.2,25,50,3.13,6.25,12.5,25,0.78,25,25,6.25,3.13,3.13,6.25,6.25,1.56,0.78,0.78,"MIC PA + (P. aeruginosa PA01): 12.5 µg/mL; MIC (P. aeruginosa PA01; PA01, read-out: MIC PA −): 25 µg/mL; MIC ECΔtolC MH+BP/CCCP ([1]; {}): 0.78 µg/mL; MIC ECΔtolC MH+CCCP ([1]; {}): 1.56 µg/mL; MIC ECΔampC + [3]: 12.5 µg/mL"
CC1(C)SC2C(NC(=O)C(NC(=O)C3=C(O)CN(c4ccccc4)C3=O)c3ccccc3)C(=O)N2C1C(=O)O (stereo not shown) [Compound 2919],25,25,< 0.2,50,50,3.13,25,50,6.25 to 12.5,12.5,50,50,50,25,1.56,3.13,6.25,3.13,0.78,0.78,"MIC EC (E. coli BW25113; E. coli BW25113, Mueller-Hinton broth (Table 2)): 12.5 µg/mL; MIC PA + (P. aeruginosa PA01): 12.5 µg/mL; MIC ECΔtolC MH+BP/CCCP ([1]; {}): 1.56 µg/mL; MIC ECΔtolC MH+CCCP ([1]; {}): 3.13 µg/mL; MIC [3]: 12.5 µg/mL; MIC ECΔampC + [3]: 6.25 µg/mL"
CC1(C)SC2C(NC(=O)C(NC(=O)C3=C(O)C4CCCN4C3=O)c3ccccc3)C(=O)N2C1C(=O)O (stereo not shown) [Compound 2780],25,12.5,0.39,1.56,50,1.56,25,50,200,6.25,25,25,25,6.25,0.78,6.25,6.25,6.25,0.39,0.78,"MIC PA + (P. aeruginosa PA01): 12.5 µg/mL; MIC (P. aeruginosa PA01; PA01, read-out: MIC PA −): 25 µg/mL; MIC ECΔtolC MH+BP/CCCP ([1]; {}): 3.13 µg/mL; MIC ECΔtolC MH+CCCP ([1]; {}): 3.13 µg/mL; MIC [3]: 12.5 µg/mL; MIC ECΔampC + [3]: 3.13 µg/mL"
"CC1(C)S[C@@H]2[C@H](NC(=O)C(C(=O)O)c3ccccc3)C(=O)N2[C@H]1C(=O)O (stereo partly shown) [carbenicillin, reference compound]",3.13,100,< 0.2,1.56,6.25,< 0.2,0.78,–,100,1.56,100,200,50,25,< 0.2,0.09,1.56,0.56,< 0.2,< 0.2,"MIC ECΔtolC MH+CCCP ([1]; E. coli BW25113 ΔtolC JW5503-1, MH broth containing 50 µg/ml CCCP): 0.78 µg/mL"
